The results in this text go back to the RNAGym collection of RNA variant scans (doi:10.1126/science.aae0568).

Fewer inactive variants are shown than the library holds. Bounds are passed on as bounds.

B1: tRNA (parent)
chain: GUUCCGUUGGCGUAAUGGUAACGCGUCUCCCUCCUAAGGAGAAGACUGCGGGUUCGAGUCCCGUACGGAACG

Variants of B1 are the subject of this series. As to the kind of experiment: yeast fitness relative to wild type (ratio to wild type); higher = fitter; tRNA-Arg(CCU), competitive growth, 37 C, YPD. In short, it runs like this:
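Start and end populations of a pooled competition were compared by 100-nucleotide paired-end sequencing of gene amplicons. The Saccharomyces cerevisiae strains carried tRNA-Arg(CCU) gene variants at the native genomic locus, synthesised with a 3% per-site mutation rate at 69 sites, and competed in YPD at 37°C for 24 hours in six parallel replicates. Darwinian fitness relative to wild type was based on the change in genotype frequencies. Genotypes required ≥ 100 starting reads, and estimates < 0.5 were set to 0.5.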
On to C11U G18C C31U C62U, for which the yeast fitness is ≤ 0.5.

Consider C11U C22U A43C C49U C55G C61U, for which the yeast fitness is ≤ 0.5.

With C11U U26C C61G A65C, the yeast fitness was ≤ 0.5.

On to C11U G12C, for which the yeast fitness amounted to 0.75.

On to C11U C30G U35A C46U G51A G56A, for which the yeast fitness was ≤ 0.5.

C11U C66U A69G: the yeast fitness came to 0.639.

As to C11U C31U U35C A69U, the yeast fitness is ≤ 0.5.

For C11U G17A C29A, the yeast fitness is ≤ 0.5.

Consider C11U U35A G38A C55G, for which the yeast fitness was ≤ 0.5.

As to C11U C30G A40C C61U, the yeast fitness is ≤ 0.5.

For C11U C46U A65U A69U, the yeast fitness turned out to be 0.54.

Turning to C11U A45U C66A, the yeast fitness amounted to 0.659.

With C11U C22A C29G C33U A70C, the yeast fitness came to 0.551.

In the case of C11U U28A C33G, the yeast fitness was 0.619.

For the variant C11U G44A C49U, the yeast fitness is 0.81.

Turning to C11U C31G A70U, the yeast fitness amounted to 0.598.

For the variant C11U G12A G51C C62U, the yeast fitness was ≤ 0.5.

For the variant C11U U19G, the yeast fitness was determined as 0.962.

For the variant C11U G63A, the yeast fitness came to 0.903.

For the variant C11U G58C C61U, the yeast fitness amounted to 0.65.

G12A A15C: the yeast fitness was 0.773.

C11U G18A A36U: the yeast fitness was ≤ 0.5.

For C11U U16C C24U, the yeast fitness is 0.591.

In the case of C11U U28G G51C U64A C66U A69C, the yeast fitness was ≤ 0.5.

Regarding C11U C22U C66U A70C, the yeast fitness was ≤ 0.5.

Consider C11U U13A C30U G38C C49A, for which the yeast fitness is ≤ 0.5.

As to C11U C29G A37C A42U A57G G67A, the yeast fitness worked out at 0.566.

In the case of C11U G68C A69U, the yeast fitness turned out to be 0.54.

On to C11U G23C G41A C62A, for which the yeast fitness was ≤ 0.5.

In the case of C11U G41A, the yeast fitness was found to be 0.902.

Regarding C11U G44A G50A C66G, the yeast fitness was 0.511.

In the case of C11U C61U A65C, the yeast fitness was ≤ 0.5.

Consider C11U C27G A43C A57U, for which the yeast fitness is 0.696.

With C11U G18A A36U G48C C49U, the yeast fitness was determined as 0.558.

C11U U19G C34U G56A: the yeast fitness is ≤ 0.5.

Take C11U C34G A69C: the yeast fitness was 0.535.

As to C11U U54A G58C, the yeast fitness is ≤ 0.5.

Consider G12A A15G A65C, for which the yeast fitness was ≤ 0.5.

Take C11U C29G C33U C60U A65U A69U: the yeast fitness is ≤ 0.5.

Turning to C11U G17C U32A C46A, the yeast fitness is ≤ 0.5.

With C11U G39C G68C, the yeast fitness is ≤ 0.5.

On to C11U C29U A36U C66U G67A, for which the yeast fitness is ≤ 0.5.

Regarding C11U G58U C61A, the yeast fitness is ≤ 0.5.

For C11U C31U G39C A40U, the yeast fitness turned out to be 0.544.

Turning to G12A A15G A43C, the yeast fitness was ≤ 0.5.

As to C11U U28G C30A, the yeast fitness is ≤ 0.5.

For C11U G18A G48A G67C, the yeast fitness was ≤ 0.5.

In the case of C11U C49G C62U, the yeast fitness was ≤ 0.5.

Take G12A A14C C34G: the yeast fitness was ≤ 0.5.

Turning to C11U C22G C34G A70C, the yeast fitness was ≤ 0.5.

On to C11U U19C C27G, for which the yeast fitness is 0.66.

For C11U C22G C27U C31G, the yeast fitness was ≤ 0.5.

On to C11U C24G A36C A37G A70C, for which the yeast fitness was ≤ 0.5.

As for C11U C22A A40U C46U C61U, the yeast fitness is ≤ 0.5.

On to C11U U28G, for which the yeast fitness was determined as 0.792.

Consider C11U C27A U54G, for which the yeast fitness was ≤ 0.5.

Take C11U U54C C61U: the yeast fitness was ≤ 0.5.

As to G12A A20C C49G, the yeast fitness stood at 0.539.

As to C11U U19C G23A G25A C55U, the yeast fitness was determined as 0.537.

For C11U U19C C31A G50U C62G, the yeast fitness is ≤ 0.5.

With C11U U35A G38A G56C, the yeast fitness is ≤ 0.5.

In the case of C11U C24A A42G A57U U64A A69U, the yeast fitness amounted to 0.505.

With C11U U59A, the yeast fitness came to 0.757.

Take C11U G18C A40C G63A: the yeast fitness is ≤ 0.5.

Turning to C11U U13C C24A A43C G50C, the yeast fitness was ≤ 0.5.

In the case of C11U C29U U59C, the yeast fitness is ≤ 0.5.

Regarding C11U G68U, the yeast fitness is 0.898.

For the variant C11U G68C, the yeast fitness is 0.814.

Regarding C11U U13G U19A C22G G25A C61A, the yeast fitness was ≤ 0.5.

As to C11U C22G A70C, the yeast fitness stood at 0.669.

Turning to G12A A15G G39C, the yeast fitness was ≤ 0.5.

Take C11U U13A G41A A45U G58U C60A: the yeast fitness is ≤ 0.5.

For C11U G17C A21U G56A, the yeast fitness is ≤ 0.5.

In the case of C11U C24U C29G G38A A40C, the yeast fitness was ≤ 0.5.

For the variant C11U G23A U35C, the yeast fitness worked out at 0.573.

Take C11U C46G G51A C55U G63U: the yeast fitness is ≤ 0.5.

On to C11U C33U A36G G39A G44A, for which the yeast fitness is ≤ 0.5.

For the variant C11U C29G, the yeast fitness worked out at 0.687.

On to C11U C29U, for which the yeast fitness worked out at 0.738.

In the case of C11U C31U A40C, the yeast fitness amounted to 0.697.

Consider C11U C22U C34A A40U, for which the yeast fitness is ≤ 0.5.

On to C11U C31G C46A G63C A65U, for which the yeast fitness was 0.531.

Consider C11U U28A G58C A70C, for which the yeast fitness is ≤ 0.5.

C11U U28C C29G G67A: the yeast fitness was ≤ 0.5.

On to C11U U19G G52A, for which the yeast fitness is 0.609.

As to C11U G23C C27A A69U, the yeast fitness was ≤ 0.5.

On to G12A A15U C24A A45G, for which the yeast fitness was ≤ 0.5.

Turning to C11U C30A, the yeast fitness amounted to 0.823.

With C11U C31G C46G G52A C66U, the yeast fitness is ≤ 0.5.

For the variant C11U A45U C61G A65C, the yeast fitness was ≤ 0.5.

For the variant C11U C31G C49U G67A, the yeast fitness is ≤ 0.5.

Take C11U U13C C30U A43G: the yeast fitness is ≤ 0.5.

Turning to C11U C31U C46G U47A A65C, the yeast fitness was ≤ 0.5.

As for C11U G39U, the yeast fitness came to 0.835.

On to C11U G39A, for which the yeast fitness was determined as 0.947.

For the variant C11U C24A G68C, the yeast fitness was ≤ 0.5.

As for C11U C33G A37U, the yeast fitness is ≤ 0.5.

Regarding C11U G18C C31U, the yeast fitness is ≤ 0.5.

Consider C11U U19A C29G, for which the yeast fitness stood at 0.704.

As to C11U U32A A70C, the yeast fitness amounted to 0.614.

As to C11U C30U G52C, the yeast fitness is ≤ 0.5.

Take C11U C22U A65U A69U: the yeast fitness is ≤ 0.5.

With C11U A45U, the yeast fitness is 0.951.

With C11U U19A A43U U59A G63A, the yeast fitness was ≤ 0.5.

As to C11U C30U C66A, the yeast fitness is ≤ 0.5.

C11U C24G C33A A40C C66U: the yeast fitness turned out to be 0.743.

In the case of C11U A45G U53C, the yeast fitness was 0.637.

In the case of C11U U13C C24A A43C G50C C60G A70U, the yeast fitness was found to be 0.567.

Turning to G12A A15U A21C U47A, the yeast fitness was ≤ 0.5.

On to C11U A45U A65U, for which the yeast fitness amounted to 0.82.

Regarding C11U A45U G58U, the yeast fitness turned out to be 0.562.

In the case of C11U C66G A69U, the yeast fitness amounted to 0.555.

Regarding C11U A69C, the yeast fitness was 0.905.

C11U U35A G38A C61G: the yeast fitness was 0.565.

For the variant G12A A15G A43C A65G, the yeast fitness was ≤ 0.5.

C11U G56A C62A: the yeast fitness came out at 0.567.

Regarding C11U G56A C62G, the yeast fitness is ≤ 0.5.

On to G12A A14C C31U, for which the yeast fitness is ≤ 0.5.

For C11U C24G A57G, the yeast fitness was ≤ 0.5.

C11U U64C: the yeast fitness is 0.879.

Consider C11U U64A, for which the yeast fitness was found to be 0.71.

Consider C11U C27U C31A A42G C49G G51A G68C, for which the yeast fitness is ≤ 0.5.

As for C11U U19C C61G A65C, the yeast fitness was ≤ 0.5.

For C11U U13C A20C C22G, the yeast fitness was ≤ 0.5.

As for G12A A20C A43U U47C C62U A70C, the yeast fitness was ≤ 0.5.

C11U C22G A36G: the yeast fitness came out at 0.675.

As to C11U C22A C29G C33U U35C A70C, the yeast fitness is ≤ 0.5.

In the case of C11U G17A A40C, the yeast fitness was ≤ 0.5.

In the case of C11U G18C A21G, the yeast fitness turned out to be 0.571.

As for C11U G41A C60G A65G, the yeast fitness was 0.624.

As for C11U C46G C61U, the yeast fitness was determined as 0.596.

Consider C11U G52A C60A, for which the yeast fitness is 0.593.

C11U C24G C33A A42G: the yeast fitness was ≤ 0.5.

With C11U C34A, the yeast fitness was determined as 0.758.

Regarding C11U U35C C55A A69U, the yeast fitness is ≤ 0.5.

On to C11U A57U C60G G68C, for which the yeast fitness was ≤ 0.5.

Consider C11U U32C A45C, for which the yeast fitness is 0.885.

As to C11U C55U, the yeast fitness stood at 0.8.

Take C11U C55A: the yeast fitness was 0.678.

As to C11U G17C C62U A69U, the yeast fitness is 0.567.

Take C11U C49U G56A A65C: the yeast fitness is ≤ 0.5.

In the case of C11U C22U U54C G56C G58A, the yeast fitness is ≤ 0.5.

As for C11U C31U C61U A69U, the yeast fitness is ≤ 0.5.

C11U U13G U19A C22G G25A G48A A69U: the yeast fitness is ≤ 0.5.

Turning to C11U U19A C33U G41C A45C, the yeast fitness is ≤ 0.5.

Regarding C11U C22G C62U G68C, the yeast fitness is 0.542.

Regarding C11U C24U C29G G38A A40C C61A A65G, the yeast fitness was ≤ 0.5.

As to C11U U32G U54A G67C, the yeast fitness was ≤ 0.5.

Turning to C11U U19G C66A, the yeast fitness amounted to 0.54.

C11U G52A A65U: the yeast fitness was determined as 0.567.

For G12A A14G A21G C24G U28G, the yeast fitness worked out at 0.674.

Turning to C11U C55A C66A, the yeast fitness was ≤ 0.5.

As for C11U G12A C31U, the yeast fitness was found to be 0.532.

Take C11U U16A U54C: the yeast fitness was ≤ 0.5.

Regarding C11U C31U U64A A70G, the yeast fitness was ≤ 0.5.

In the case of C11U U47A C60G C62A, the yeast fitness was ≤ 0.5.

On to G12A A15G A69C, for which the yeast fitness came to 0.707.

On to C11U C27G A43U G63A, for which the yeast fitness was ≤ 0.5.

In the case of C11U C55U U59C A65C, the yeast fitness was ≤ 0.5.

As to C11U U28C U32G, the yeast fitness worked out at 0.569.

Take C11U U26G U35C G63A A70G: the yeast fitness was ≤ 0.5.

For C11U C49A A57C, the yeast fitness was ≤ 0.5.

For C11U C29A A36U G50C C55G C61G, the yeast fitness is 0.592.

Turning to C11U C24G U59A C60A, the yeast fitness is ≤ 0.5.

Regarding G12A A14U C30U, the yeast fitness was ≤ 0.5.

Take C11U U16C G23A A36C: the yeast fitness is ≤ 0.5.

On to C11U U13G U19A C22G G25A A65C, for which the yeast fitness is ≤ 0.5.
